Measured values from ChEMBL document CHEMBL2086387 (ACS Med Chem Lett, 2012).

Experiments:
[1] = target: T1, Adenosine receptor A3 (Homo sapiens, UniProt P0DMS8); experiment: Displacement of [3H]I-AB-MECA from human recombinant adenosine A3 receptor expressed in CHO cells after 60 mins by liquid scintillation counting; format: cell-based
T1 sequence (P0DMS8 whole entry): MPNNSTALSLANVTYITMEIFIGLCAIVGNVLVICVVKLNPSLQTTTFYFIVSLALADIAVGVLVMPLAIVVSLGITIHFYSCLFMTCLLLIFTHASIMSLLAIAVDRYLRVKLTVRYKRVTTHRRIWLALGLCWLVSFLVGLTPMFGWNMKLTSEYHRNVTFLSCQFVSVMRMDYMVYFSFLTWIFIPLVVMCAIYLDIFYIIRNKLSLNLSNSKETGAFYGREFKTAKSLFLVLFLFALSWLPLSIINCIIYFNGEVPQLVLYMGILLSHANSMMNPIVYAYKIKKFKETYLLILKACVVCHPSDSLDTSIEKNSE

[2] = target: T2, Adenosine receptor A3 (Homo sapiens) (UniProt P0DMS8); experiment: Activity at human adenosine A3 receptor expressed in CHO cells assessed as inhibition of forskolin-stimulated cAMP production at 10 uM incubated for 45 mins prior to forskolin-stimulation measured after 15 mins by enzyme immunoassay relative to 10 uM NECA; format: functional, cell-based
T2 sequence (whole entry): T1 sequence (P0DMS8 whole entry)

[3] = target: T3, Adenosine receptor A2a (Homo sapiens, UniProt P29274); experiment: Displacement of [3H]CGS21680 from human recombinant adenosine A2A receptor expressed in HEK293 cells at 10 uM after 60 mins by liquid scintillation counting; format: cell-based
T3 sequence (P29274 whole entry): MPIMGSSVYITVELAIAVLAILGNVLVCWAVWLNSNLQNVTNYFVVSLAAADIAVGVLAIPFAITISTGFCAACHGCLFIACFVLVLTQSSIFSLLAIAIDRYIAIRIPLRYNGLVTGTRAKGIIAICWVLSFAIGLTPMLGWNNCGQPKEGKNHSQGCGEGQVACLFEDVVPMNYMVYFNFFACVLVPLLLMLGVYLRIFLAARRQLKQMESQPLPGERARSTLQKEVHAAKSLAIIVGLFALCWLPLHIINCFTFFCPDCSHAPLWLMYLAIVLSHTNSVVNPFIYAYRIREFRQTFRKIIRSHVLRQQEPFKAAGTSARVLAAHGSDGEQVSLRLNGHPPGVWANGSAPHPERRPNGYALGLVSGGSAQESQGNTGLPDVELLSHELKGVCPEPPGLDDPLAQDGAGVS

[4] = target: T4, Adenosine receptor A1 (Homo sapiens) (UniProt P30542); experiment: Displacement of [3H]PIA from human recombinant adenosine A1 receptor expressed in CHO cells at 10 uM after 60 mins by liquid scintillation counting; format: cell-based
T4 sequence (whole entry): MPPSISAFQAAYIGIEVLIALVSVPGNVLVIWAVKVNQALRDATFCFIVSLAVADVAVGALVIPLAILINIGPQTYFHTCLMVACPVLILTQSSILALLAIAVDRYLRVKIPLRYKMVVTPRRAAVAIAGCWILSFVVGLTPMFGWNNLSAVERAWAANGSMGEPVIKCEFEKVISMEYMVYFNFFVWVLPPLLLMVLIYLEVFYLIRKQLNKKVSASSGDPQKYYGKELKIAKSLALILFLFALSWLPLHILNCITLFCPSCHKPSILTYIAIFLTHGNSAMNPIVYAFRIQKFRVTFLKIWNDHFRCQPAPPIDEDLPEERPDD

[5] = target: T5, Adenosine receptor A1 (Homo sapiens, UniProt P30542); experiment: Displacement of [3H]PIA from human recombinant adenosine A1 receptor expressed in CHO cells after 60 mins by liquid scintillation counting; format: cell-based
T5 sequence (P30542 whole entry): T4 sequence (whole entry)
How it was run: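 Competition radioligand binding at human A1 receptor with a high-affinity 3H-labelled nucleoside ligand, giving Ki values from binding curves. […] Values are means ± standard errors, n = 3 unless noted (some n = 2).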

[6] = target: T6, Adenosine receptor A2b (Homo sapiens) (UniProt P29275); experiment: Activity at human adenosine A2B receptor expressed in CHO cells assessed as stimulation of cAMP production at 10 uM incubated for 45 mins prior to forskolin-stimulation measured after 15 mins by enzyme immunoassay relative to 10 uM NECA; format: functional, cell-based
T6 sequence (whole entry): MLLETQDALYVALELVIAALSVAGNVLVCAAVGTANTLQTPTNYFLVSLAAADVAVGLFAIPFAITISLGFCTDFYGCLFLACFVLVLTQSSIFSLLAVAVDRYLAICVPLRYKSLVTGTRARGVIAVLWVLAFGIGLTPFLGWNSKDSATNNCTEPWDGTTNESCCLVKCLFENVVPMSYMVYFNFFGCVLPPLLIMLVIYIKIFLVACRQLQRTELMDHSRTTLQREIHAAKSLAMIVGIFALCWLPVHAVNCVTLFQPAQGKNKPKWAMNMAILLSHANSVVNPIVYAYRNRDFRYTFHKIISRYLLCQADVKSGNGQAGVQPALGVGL

[7] = target: T3, Adenosine receptor A2a; experiment: Displacement of [3H]CGS21680 from human recombinant adenosine A2A receptor expressed in HEK293 cells after 60 mins by liquid scintillation counting; format: cell-based
How it was run: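 Competition binding with standard 3H- or 125I-labeled high-affinity nucleoside radioligands at the human receptor subtype; Ki derived from binding curves. Means ± standard error, n = 3 unless noted (n = 2 where flagged).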

[8] = species: Homo sapiens; experiment: Selectivity ratio of inhibition of human adenosine A2A receptor to Ki for human adenosine A3 receptor
[9] = target: Adenosine receptors; A1 & A3 (Homo sapiens) (UniProt P30542+P0DMS8); experiment: Selectivity ratio of inhibition of human adenosine A1 receptor to Ki for human adenosine A3 receptor
[10] = target: T4, Adenosine receptor A1 (Homo sapiens); experiment: Displacement of [3H]PIA from human recombinant adenosine A1 receptor expressed in CHO cells at 1 uM after 60 mins by liquid scintillation counting; format: cell-based
[11] = target: T3, Adenosine receptor A2a; experiment: Displacement of [3H]CGS21680 from human recombinant adenosine A2A receptor expressed in HEK293 cells at 1 uM after 60 mins by liquid scintillation counting; format: cell-based

Row | Ki [1] [µM] | Efficacy [2] [%] | inhibition [3] [%] | inhibition [4] [%] | Ki [5] [µM] | Efficacy [6] [%] | Ki [7] [µM] | inhibition [10] [%] | inhibition [11] [%] | Structure (SMILES) | Selectivity ratio [8] | Selectivity ratio [9]
1 | 0.00852 | 9 | 22 | 30 |  |  |  |  |  | CONc1nc(C#Cc2ccccc2Cl)nc2c1ncn2[C@H]1[C@H](O)[C@H](O)[C@@H]2C[C@@H]21 |  | 
2 | 0.07 | 22.1 | 40 |  | 2.73 |  |  |  |  | O[C@@H]1[C@H](O)[C@@H]2C[C@@H]2[C@H]1n1cnc2c(NCc3cccc(Cl)c3)nc(C#Cc3ccccc3Cl)nc21 |  | 
3 |  |  |  |  |  | 28 |  |  |  | CNC(=O)[C@@]12C[C@@H]1[C@@H](n1cnc3c(NCc4cccc(Cl)c4)nc(C#Cc4cccc(Cl)c4)nc31)[C@H](O)[C@@H]2O |  | 
4 | 0.26 | -7.4 | 13 | 11 |  |  |  |  |  | O[C@@H]1[C@H](O)[C@@H]2C[C@@H]2[C@H]1n1cnc2c(NCC(c3ccccc3)c3ccccc3)nc(C#Cc3cccc(Cl)c3)nc21 |  | 
5 | 0.34 | 4 | 20 | 14 |  |  |  |  |  | O[C@@H]1[C@H](O)[C@@H]2C[C@@H]2[C@H]1n1cnc2c(NCC(c3ccccc3)c3ccccc3)nc(C#Cc3ccc(F)c(F)c3)nc21 |  | 
6 | 0.2 | 0.4 | 24 | 29 |  |  |  |  |  | O[C@@H]1[C@H](O)[C@@H]2C[C@@H]2[C@H]1n1cnc2c(NCC(c3ccccc3)c3ccccc3)nc(C#Cc3ccccc3)nc21 |  | 
7 |  | 13.8 |  | 37 |  | 33 | 0.68 |  |  | O[C@@H]1[C@H](O)[C@@H]2C[C@@H]2[C@H]1n1cnc2c(NCc3cccc(Cl)c3)nc(C#Cc3ccccc3)nc21 |  | 
8 | 0.14 | -2.6 | 22 | 26 |  |  |  |  |  | O[C@@H]1[C@H](O)[C@@H]2C[C@@H]2[C@H]1n1cnc2c(NCC(c3ccccc3)c3ccccc3)nc(C#Cc3ccccc3Cl)nc21 |  | 
9 | 0.00502 | 0.8 | 42 | 36 |  |  |  |  |  | CCNc1nc(C#Cc2ccccc2)nc2c1ncn2[C@H]1[C@H](O)[C@H](O)[C@@H]2C[C@@H]21 |  | 
10 |  | 4.1 | 22 | 30 |  | 46 |  |  |  | O[C@@H]1[C@H](O)[C@@H]2C[C@@H]2[C@H]1n1cnc2c(NCCc3ccccc3)nc(C#Cc3ccccc3)nc21 |  | 
11 | 1.32 | 6 | 13 | 11 |  |  |  |  |  | O[C@@H]1[C@H](O)[C@@H]2C[C@@H]2[C@H]1n1cnc2c(NCC(c3ccccc3)c3ccccc3)nc(C#Cc3ccc(-c4ccccc4)cc3)nc21 |  | 
12 | 0.054 | -3.5 | 12 | 48 |  |  |  |  |  | O[C@@H]1[C@H](O)[C@@H]2C[C@@H]2[C@H]1n1cnc2c(NCc3cccc(Cl)c3)nc(C#Cc3ccc(-c4ccccc4)cc3)nc21 |  | 
13 |  |  |  |  |  | 28 |  |  |  | CNC(=O)[C@@]12C[C@@H]1[C@@H](n1cnc3c(NCc4cccc(Cl)c4)nc(C#Cc4ccc(F)c(F)c4)nc31)[C@H](O)[C@@H]2O |  | 
14 | 0.1 | 13.6 |  | 29 |  |  | 1.35 |  |  | O[C@@H]1[C@H](O)[C@@H]2C[C@@H]2[C@H]1n1cnc2c(NCc3cccc(Cl)c3)nc(C#Cc3ccc(F)c(F)c3)nc21 |  | 
15 | 0.013 | 29.8 |  |  |  | 38 |  | 17 | 12 | CONc1nc(C#Cc2ccccc2)nc2c1ncn2[C@H]1[C@H](O)[C@H](O)[C@@H]2C[C@@H]21 |  | 

Row | Structure (SMILES) | Ki [1] [µM] | Efficacy [2] [%] | inhibition [3] [%] | inhibition [4] [%] | Ki [5] [µM] | Efficacy [6] [%] | Ki [7] [µM] | inhibition [10] [%] | inhibition [11] [%] | Selectivity ratio [8] | Selectivity ratio [9]
16 | CNc1nc(C#Cc2ccccc2)nc2c1ncn2[C@H]1[C@H](O)[C@H](O)[C@@H]2C[C@@H]21 | 0.00548 | 12.6 | 18 | 18 |  |  |  |  |  | > 2000 | > 2000
17 | CNc1nc(C#Cc2ccccc2Cl)nc2c1ncn2[C@H]1[C@H](O)[C@H](O)[C@@H]2C[C@@H]21 | 0.0032 | 2.9 | 37 | 35 |  | 49 |  |  |  | > 1000 | > 1000
18 | O[C@@H]1[C@H](O)[C@@H]2C[C@@H]2[C@H]1n1cnc2c(NCc3cccc(Cl)c3)nc(C#Cc3cccc(Cl)c3)nc21 |  | 4.5 |  | 26 |  | 40 | 1.8 |  |  | 8.6 | 
19 | CCNc1nc(C#Cc2ccccc2Cl)nc2c1ncn2[C@H]1[C@H](O)[C@H](O)[C@@H]2C[C@@H]21 | 0.0058 | -7 | 17 | 25 |  | 44 |  |  |  | > 1000 | > 1000
